Data set [1] addresses Dihydroorotate dehydrogenase (quinone), mitochondrial (Homo sapiens, UniProt Q02127). Briefly: Inhibition of recombinant N-terminal GST-tagged human DHODH (31 to 395 residues) expressed in Escherichia coli BL21(DE3) assessed as inhibition of DCIP reduction using dihydroorotate as substrate preincubated for 5 mins followed by substrate addition measured after 5 mins.
The nature of data set [2]: Stability of the compound in human serum assessed as compound remaining at 37 degC after 24 hrs by RP-HPLC analysis. In kind it is ADME, cell-free. The conditions noted are these: read-out: Stability. In a few lines: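 Compound from DMSO stock added to human male AB serum (2% cosolvent) and shaken at 37 °C. Samples taken at 0–24 h were deproteinized with 0.1% TFA in acetonitrile, centrifuged and filtered. Analyzed by C18 RP-HPLC (acetonitrile/water 70/30, 0.1% TFA). Value is % unmodified parent at 24 h.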

Data set [3] has as its system Jurkat. Briefly: Antiproliferative activity against human Jurkat T cells assessed as DNA content after 72 hrs by Hoechst 33258 dye-based fluorescence assay. Type of data set: functional, cell-based.
Data set [4] concerns Jurkat. Description: Antiproliferative activity against human Jurkat T cells assessed as DNA content after 72 hrs in presence of exogenous uridine by Hoechst 33258 dye-based fluorescence assay. In kind it is functional, cell-based.
Data set [5] deals with PBMC. Description: Immunosuppressive activity against human PBMC assessed as inhibition of PHA-stimulated cell proliferation preincubated for 2 hrs followed by PHA stimulation for 72 hrs by Hoechst 33258 dye-based fluorescence assay. In kind it is functional.
For data set [6], the system named is PBMC. Briefly: Immunosuppressive activity against human PBMC assessed as inhibition of PHA-stimulated cell proliferation preincubated for 2 hrs followed by PHA stimulation for 72 hrs in presence of exogenous uridine by Hoechst 33258 dye-based fluorescence assay. Type of data set: functional.
The subject of a further data set is U-937. Description: Induction of myeloid differentiation in human U937 cells assessed as increase in CD11b expression level at 0.1 to 1 uM up to 4 days by propidium iodide staining-based flow cytometry. In kind it is functional. In outline:
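Cells plated at 1 × 10^4 with inhibitor 0.1–10 μM. Differentiation was followed daily by flow cytometry, to day 4 for U937 and day 5 for THP1. Markers were PE-CD11b for U937 and FITC-CD14 for THP1, stained 45 min at 4 °C in PBS/2% BSA/1 mM EDTA. Propidium iodide excluded dead cells. Uridine-rescue (100 μM) samples were read at day 3.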
For orientation: A flow cytometer gives signals particle by particle.

The next data set has as its system THP-1. Briefly: Induction of myeloid differentiation in human THP1 cells assessed as increase in CD14 expression level at 0.1 to 1 uM up to 4 days by propidium iodide staining-based flow cytometry.
In data set [7] the test system is Jurkat. Briefly: Cytotoxicity against human Jurkat T cells assessed as compound concentration required to induce =>30% cell death after 72 hrs by CellTox green assay. Type of data set: cell-based. In outline:
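Jurkat T cells (complete X-VIVO 15, 10% FBS, 37 °C, 5% CO2; passages 5–10, mycoplasma-tested), 5 × 10^3/well. Cells exposed to 0.001–100 μM compound or DMSO vehicle for 72 h. Cell death read by CellTox Green. Value is the concentration giving significant (≥30%) cytotoxicity, mean ± SE of three independent experiments.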

Dihydroorotate dehydrogenase (quinone), mitochondrial, sequence (Q02127 whole entry, the tested form may be a part): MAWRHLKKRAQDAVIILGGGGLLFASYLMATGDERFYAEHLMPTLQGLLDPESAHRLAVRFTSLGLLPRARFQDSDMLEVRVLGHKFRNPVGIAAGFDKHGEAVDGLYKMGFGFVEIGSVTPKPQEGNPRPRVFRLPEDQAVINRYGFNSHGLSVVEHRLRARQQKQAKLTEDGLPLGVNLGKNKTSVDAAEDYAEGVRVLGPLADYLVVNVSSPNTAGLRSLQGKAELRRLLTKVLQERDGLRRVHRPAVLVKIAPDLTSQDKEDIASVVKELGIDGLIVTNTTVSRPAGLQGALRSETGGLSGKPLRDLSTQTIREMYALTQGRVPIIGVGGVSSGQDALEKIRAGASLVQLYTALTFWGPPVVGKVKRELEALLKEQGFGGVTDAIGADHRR

Regarding `Cn1nc(O)c(C(=O)Nc2c(F)c(F)c(-c3ccccc3)c(F)c2F)n1`, the IC50 (usually the concentration that inhibits the measured activity by half) in data set [1] turned out to be 45 nM.
On the same count and under the same terms, then `Cn1c(=O)c(C(=O)Nc2c(F)c(F)c(-c3ccccc3)c(F)c2F)c2ccccn21`, with more than 5000 nM.
Turning to `Cc1c(-c2ccc(-c3ccccc3F)cc2)nc2ccc(F)cc2c1C(=O)O` [BREQUINAR], the remaining at 24 h in [2] turned out to be 98%. Besides, the IC50 was 910 nM in the data set with Jurkat [3], 94.2 µM in the data set with Jurkat [4], 3.74 µM with PBMC [5] and 59.6 µM in the data set on PBMC [6]. Also, the “%max” value in the data set with U-937 and in the data set with THP-1 was 40% each time.
Turning to `C/C(O)=C(\C#N)C(=O)Nc1ccc(C(F)(F)F)cc1` [TERIFLUNOMIDE], in the data set with Jurkat [7], the Activity turned out to be 53 µM.

(Values after ChEMBL document CHEMBL4130632, “Targeting Myeloid Differentiation Using Potent 2-Hydroxypyrazolo[1,5- a]pyridine Scaffold-Based Human Dihydroorotate Dehydrogenase Inhibitors” (J Med Chem, 2018).)
